Assay results reported in ChEMBL document CHEMBL1138837, “Structure-activity study on the Phe side chain arrangement of endomorphins using conformationally constrained analogues” (J Med Chem, 2004).
Residues, ends and D or L forms follow the SMILES beside them.

What was measured:
Mu-type opioid receptor [1] = biological target: T1, Mu-type opioid receptor (Rattus norvegicus, UniProt P33535); experiment: In vitro binding affinity towards Opioid receptor mu 1 in rat brain membranes; format: cell membranes
T1 sequence (P33535 whole entry): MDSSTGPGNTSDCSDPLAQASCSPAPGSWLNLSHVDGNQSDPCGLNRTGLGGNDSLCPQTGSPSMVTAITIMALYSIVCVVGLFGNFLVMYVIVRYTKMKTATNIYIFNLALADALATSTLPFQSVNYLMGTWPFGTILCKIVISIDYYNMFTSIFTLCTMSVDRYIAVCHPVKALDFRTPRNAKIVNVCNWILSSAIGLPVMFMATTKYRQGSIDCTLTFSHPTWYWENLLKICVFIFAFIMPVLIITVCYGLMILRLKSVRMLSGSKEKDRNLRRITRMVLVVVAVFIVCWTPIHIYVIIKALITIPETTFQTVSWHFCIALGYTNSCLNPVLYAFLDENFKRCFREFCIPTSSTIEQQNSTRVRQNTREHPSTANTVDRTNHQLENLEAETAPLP
In short: (§1)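 Wistar rat brain membranes without cerebellum (300–500 µg protein) in 50 mM Tris-HCl, pH 7.4, for competition binding. Incubation was stopped by vacuum filtration on GF/C filters, with two ice-cold buffer washes, then scintillation counting. Nonspecific binding was defined with 10 µM naloxone. Each assay was run in duplicate and repeated at least three times, with nonlinear least-squares fitting.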

Mu-type opioid receptor [2] = biological target: T1, Mu-type opioid receptor; experiment: Affinity for Opioid receptor mu 1 in rat brain membranes; format: cell membranes; in short: as §1
[3] = Half-life in rat brain homogenate; format: ADME
In short: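 Peptide from a 1 mM stock in 50 mM Tris-HCl, pH 7.4, was incubated at 37 °C with rat brain homogenate (5.4 mg/mL protein). Timed aliquots were acidified with 0.1 M HCl, centrifuged, and analysed by RP-HPLC with UV detection at 216 nm. The rate constant came from ln(A/A0) versus time (at least five points). Half-life assumed pseudo-first-order kinetics, from 3–5 measurements.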

[4] = biological target: Delta-type opioid receptor (Rattus norvegicus, UniProt P33533); experiment: Displacement of [3H]Ile5,6-deltorphin II from opioid receptor delta 1 of rat brain membranes; format: cell membranes, Membrane
Chain of Delta-type opioid receptor (P33533 whole entry): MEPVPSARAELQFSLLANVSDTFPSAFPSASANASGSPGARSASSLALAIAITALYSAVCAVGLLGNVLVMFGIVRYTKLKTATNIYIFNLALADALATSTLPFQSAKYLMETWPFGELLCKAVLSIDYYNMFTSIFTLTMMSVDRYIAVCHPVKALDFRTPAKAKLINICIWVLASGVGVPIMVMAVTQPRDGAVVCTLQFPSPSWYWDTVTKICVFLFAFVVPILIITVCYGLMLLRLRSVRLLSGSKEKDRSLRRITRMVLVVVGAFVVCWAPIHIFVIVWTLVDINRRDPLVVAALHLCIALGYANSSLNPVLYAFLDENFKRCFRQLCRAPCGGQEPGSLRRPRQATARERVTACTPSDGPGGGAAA

Mu-type opioid receptor [5] = biological target: Mu-type opioid receptor (Mus musculus, UniProt P42866); experiment: Inhibition of Mu opioid receptor of mouse vas deferens
Chain of Mu-type opioid receptor (Mus musculus, UniProt P42866) (P42866 whole entry): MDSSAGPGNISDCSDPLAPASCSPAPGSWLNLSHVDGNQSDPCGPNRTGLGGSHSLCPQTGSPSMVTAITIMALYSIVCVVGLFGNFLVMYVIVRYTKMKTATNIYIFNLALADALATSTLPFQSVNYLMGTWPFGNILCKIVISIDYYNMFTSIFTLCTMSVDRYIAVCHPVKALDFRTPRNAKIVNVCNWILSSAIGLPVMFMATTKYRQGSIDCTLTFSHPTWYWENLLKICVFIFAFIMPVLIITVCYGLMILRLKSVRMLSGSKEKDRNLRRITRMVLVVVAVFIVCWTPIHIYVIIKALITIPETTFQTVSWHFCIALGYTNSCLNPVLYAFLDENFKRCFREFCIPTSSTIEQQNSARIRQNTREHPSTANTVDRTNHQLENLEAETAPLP
In short: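 Mouse vas deferens in Mg-free Krebs at 31 °C, 0.1 g initial tension, equilibrated 30 min under electrical stimulation. Inhibition of evoked contractions was measured with noncumulative dose–response curves, and IC50 was obtained by sigmoidal fitting.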

Mu-type opioid receptor [6] = biological target: Mu-type opioid receptor (Cavia porcellus, UniProt P97266); experiment: Inhibition of Opioid receptor mu 1 of guinea pig ileum; format: tissue-based
Chain of Mu-type opioid receptor (Cavia porcellus, UniProt P97266) (P97266 whole entry): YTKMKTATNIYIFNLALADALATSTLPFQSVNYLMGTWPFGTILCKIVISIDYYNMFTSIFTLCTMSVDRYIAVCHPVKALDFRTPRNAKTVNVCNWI
In short: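 Guinea pig ileum in Krebs solution at 37 °C, initial tension 0.8 g, equilibrated 60 min under electrical stimulation. Electrically evoked contractions were inhibited, using noncumulative dose–response curves, with IC50 from sigmoidal curve fitting.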

Mu-type opioid receptor [7] = biological target: T1, Mu-type opioid receptor; experiment: Displacement of [3H]DAMGO from Opioid receptor mu 1 of rat brain membranes; format: cell membranes, Membrane
Mu-type opioid receptor [8] = biological target: T1, Mu-type opioid receptor; experiment: Displacement of [3H]endomorphin-2 from Opioid receptor mu 1 of rat brain membranes; format: cell membranes, Membrane
Rattus norvegicus [9] = organism: Rattus norvegicus; experiment: In vitro percent maximal stimulation of [35S]GTP-gamma-S, binding by the compound in rat brain membranes; format: functional; conditions: Membrane
In short: (§2)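 Rat brain membranes (about 10 µg protein) with 0.05 nM [35S]GTPγS, 100 µM GDP and compound at 10^-9–10^-5 M, in Tris-EGTA buffer (1 mM EGTA, 3 mM MgCl2, NaCl, pH 7.4), at 30 °C for 60 min. Basal binding was measured without compound; nonspecific binding with 100 µM GTPγS. GF/B filtration was used, with three experiments in triplicate. Stimulation is expressed as percent of specific binding.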

Rattus norvegicus [10] = organism: Rattus norvegicus; experiment: In vitro effective dose against [35S]GTP-gamma-S, binding to rat brain membranes; format: functional; conditions: Membrane; in short: as §2

SMILES | IC50 (Mu-type opioid receptor [1]) | Ki (Mu-type opioid receptor [2]) | half-life [3] | Ki [4] | IC50 (Mu-type opioid receptor [5]) | IC50 (Mu-type opioid receptor [6]) | Ki (Mu-type opioid receptor [7]) | Ki (Mu-type opioid receptor [8]) | Max stimulation (Rattus norvegicus [9]) | ED50 (Rattus norvegicus [10])
N[C@@H](Cc1ccc(O)cc1)C(=O)N1CCC[C@H]1C(=O)N[C@@H](Cc1ccccc1)C(=O)O (H-Tyr-Pro-Phe-OH) | 161 nM | 46.3 nM | – | – | – | – | – | – | – | –
C[C@@H](c1ccccc1)[C@H](NC(=O)[C@H](Cc1ccccc1)NC(=O)[C@@H]1CCCN1C(=O)[C@@H](N)Cc1ccc(O)cc1)C(N)=O | – | – | 16.1 min | 6360 nM | 9.15 nM | 3.46 nM | 1.67 nM | 0.97 nM | 148% | 139 nM
C[C@H](c1ccccc1)[C@@H](NC(=O)[C@@H]1CCCN1C(=O)[C@@H](N)Cc1ccc(O)cc1)C(=O)N[C@@H](Cc1ccccc1)C(N)=O | – | – | – | 6760 nM | – | – | – | – | 105% | 7.7 nM
C[C@H](c1ccccc1)[C@H](NC(=O)[C@H](Cc1c[nH]c2ccccc12)NC(=O)[C@@H]1CCCN1C(=O)[C@@H](N)Cc1ccc(O)cc1)C(N)=O | – | – | – | – | – | – | 26.3 nM | 23.4 nM | 126% | 209 nM
C[C@H](c1ccccc1)[C@H](NC(=O)[C@H](Cc1ccccc1)NC(=O)[C@@H]1CCCN1C(=O)[C@@H](N)Cc1ccc(O)cc1)C(N)=O | – | – | – | 4900 nM | 235 nM | 89.9 nM | 69.5 nM | 23.4 nM | 132% | 455 nM
C[C@@H](c1ccccc1)[C@@H](NC(=O)[C@H](Cc1c[nH]c2ccccc12)NC(=O)[C@@H]1CCCN1C(=O)[C@@H](N)Cc1ccc(O)cc1)C(N)=O | – | – | – | – | – | – | 107 nM | 47 nM | 124% | 784 nM
C[C@H](c1ccccc1)[C@@H](NC(=O)[C@H](Cc1c[nH]c2ccccc12)NC(=O)[C@@H]1CCCN1C(=O)[C@@H](N)Cc1ccc(O)cc1)C(N)=O | – | – | – | – | – | – | 45.3 nM | 43.6 nM | 114% | 1490 nM
C[C@H](c1ccccc1)[C@H](NC(=O)[C@@H]1CCCN1C(=O)[C@@H](N)Cc1ccc(O)cc1)C(=O)N[C@@H](Cc1ccccc1)C(N)=O | – | – | – | > 10000 nM | – | – | – | – | 146% | 1800 nM
C[C@@H](c1ccccc1)[C@H](NC(=O)[C@H](Cc1c[nH]c2ccccc12)NC(=O)[C@@H]1CCCN1C(=O)[C@@H](N)Cc1ccc(O)cc1)C(N)=O | – | – | 10.7 min | – | – | – | 0.8 nM | 0.47 nM | 163% | 114 nM
C[C@@H](c1ccccc1)[C@@H](NC(=O)[C@@H]1CCCN1C(=O)[C@@H](N)Cc1ccc(O)cc1)C(=O)N[C@@H](Cc1ccccc1)C(N)=O | – | – | – | > 10000 nM | – | – | – | – | 103% | 53 nM
NC(=O)[C@H](Cc1ccccc1)NC(=O)[C@H](Cc1ccccc1)NC(=O)[C@@H]1CCCN1C(=O)[C@@H](N)Cc1ccc(O)cc1 [ENDOMORPHIN 2] | – | – | 3.8 min | – | – | – | – | – | 213% | –
C[C@@H](c1ccccc1)[C@H](NC(=O)[C@@H]1CCCN1C(=O)[C@@H](N)Cc1ccc(O)cc1)C(=O)N[C@@H](Cc1ccccc1)C(N)=O | – | – | – | 179 nM | – | – | – | – | 160% | 1610 nM
NC(=O)[C@H](Cc1ccccc1)NC(=O)[C@H](Cc1c[nH]c2ccccc12)NC(=O)[C@@H]1CCCN1C(=O)[C@@H](N)Cc1ccc(O)cc1 [ENDOMORPHIN-1] | – | – | 4.9 min | – | – | – | – | – | 237% | 289 nM
C[C@H](c1ccccc1)[C@@H](NC(=O)[C@H](Cc1ccccc1)NC(=O)[C@@H]1CCCN1C(=O)[C@@H](N)Cc1ccc(O)cc1)C(N)=O | – | – | – | 5180 nM | > 10000 nM | 816 nM | 250 nM | 127 nM | 108% | 104 nM
C[C@@H](c1ccccc1)[C@@H](NC(=O)[C@H](Cc1ccccc1)NC(=O)[C@@H]1CCCN1C(=O)[C@@H](N)Cc1ccc(O)cc1)C(N)=O | – | – | – | > 10000 nM | > 10000 nM | 589 nM | 104 nM | 47.7 nM | 115% | 572 nM
